Activity calls are given as the source filed them. The rule behind the calls is not given here.

Experiment [1] can be described thus: Binding affinity to HIV1 LAI reverse transcriptase M41L/L210W/T215Y/M184V/G333D mutant assessed as ATP-mediated excision of zidovudine-monophosphate terminated DNA/DNA template/primer duplex chain at 100 uM by gel shift mobility assay. Also on record: species or system Human immunodeficiency virus 1. The essentials:
(§1)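 Native 4% PAGE in Tris-acetate pH 8.0 with 1 mM EDTA, 30 min at 100 V, room temperature. The shifted band was taken as a 1:1 RT-T/P complex to give Kd. Mean ± SD of three experiments.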

For experiment [2], the system named is Human immunodeficiency virus 1. The experiment can be described thus: Binding affinity to 200 nM HIV1 LAI reverse transcriptase M41L/L210W/T215Y/M184V/G333D mutant assessed as ATP-mediated excision of zidovudine-monophosphate from chain terminated DNA/DNA template/primer duplex at 100 uM. The essentials: (§2)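 Primer P20 (5′-³²P) on DNA template T57 was chain-terminated with WT RT and 100 μM AZT-TP (30 min, 37°C), gel-purified and reannealed. 200 nM active-site RT with 20 nM terminated T/P in 50 mM Tris-HCl pH 8.0, 50 mM KCl. Started with 3.0 mM ATP, 10 mM MgCl₂, 1 μM TTP and 5 μM ddCTP. Timed aliquots were run on 7 M urea-16% PAGE and phosphorimaged.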

The target in experiment [3] is Human immunodeficiency virus type 1 reverse transcriptase (Human immunodeficiency virus 1) (UniProt Q72547). The experiment can be described thus: Binding affinity to 200 nM wild type HIV1 LAI reverse transcriptase assessed as ATP-mediated excision of zidovudine-monophosphate from chain terminated DNA/DNA template/primer duplex at 100 uM. Summed up: as §2
Experiment [4] relates to Human immunodeficiency virus 1. The experiment can be described thus: Binding affinity to HIV1 LAI reverse transcriptase M41L/L210W/T215Y/M184V/G333D mutant assessed as ATP-mediated excision of zidovudine-monophosphate from chain terminated RNA/DNA template/primer duplex. The essentials:
(§3)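 The AZT-MP-terminated ³²P-P20 primer was annealed to a 35-nt RNA template (T35). 200 nM active-site RT with 20 nM T/P in 50 mM Tris-HCl pH 8.0, 50 mM KCl. Started with 3.0 mM ATP and 10 mM MgCl₂. Timed aliquots were quenched and separated on denaturing urea-PAGE, then phosphorimaged.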

The subject of experiment [5] is Human immunodeficiency virus type 1 reverse transcriptase (Human immunodeficiency virus 1), Q72547 [M184V]. The experiment can be described thus: Binding affinity to 200 nM HIV1 LAI reverse transcriptase M184V mutant assessed as ATP-mediated excision of zidovudine-monophosphate from chain terminated DNA/DNA template/primer duplex at 100 uM. The essentials:
as §2

The target of experiment [6] is Human immunodeficiency virus type 1 reverse transcriptase (Human immunodeficiency virus 1, UniProt Q72547, L210W/M184V/M41L/T215Y). Put plainly: Binding affinity to HIV1 LAI reverse transcriptase M41L/L210W/T215Y/M184V mutant assessed as ATP-mediated excision of zidovudine-monophosphate terminated DNA/DNA template/primer duplex chain at 100 uM by gel shift mobility assay. Summed up: as §1
(In general: Mobility shift assays separate free from complexed probe on a gel.)

Experiment [7] has as its system Human immunodeficiency virus 1. Put plainly: Selectivity ratio of Kd for excision of zidovudine-monophosphate terminated DNA/DNA template/primer duplex chain in HIV1 LAI reverse transcriptase M41L/L210W/T215Y/M184V/G333D mutant to Kd for excision of zidovudine-monophosphate terminated DNA/DNA template/primer duplex chain in wild type HIV1 LAI reverse transcriptase by gel shift mobility assay.

Experiment [8] is described as follows: Binding affinity to HIV1 LAI reverse transcriptase M41L/L210W/T215Y/K65R/G333D mutant assessed as ATP-mediated excision of zidovudine-monophosphate terminated DNA/DNA template/primer duplex chain at 100 uM by gel shift mobility assay. Also on record: species or system Human immunodeficiency virus 1. Summed up:
as §1

The subject of experiment [9] is Human immunodeficiency virus 1. The experiment can be described thus: Selectivity ratio of Kd for excision of zidovudine-monophosphate from chain terminated DNA/DNA template/primer duplex in 200 nM HIV1 LAI reverse transcriptase M41L/L210W/T215Y mutant to Kd for excision of zidovudine-monophosphate from chain terminated DNA/DNA template/primer duplex in 200 nM HIV1 LAI reverse transcriptase M184V mutant by gel shift mobility assay.

The target in experiment [10] is Human immunodeficiency virus type 1 reverse transcriptase (Human immunodeficiency virus 1, UniProt Q72547, K65R/L210W/M41L/T215Y). The experiment can be described thus: Binding affinity to HIV1 LAI reverse transcriptase M41L/L210W/T215Y/K65R mutant assessed as ATP-mediated excision of zidovudine-monophosphate terminated DNA/DNA template/primer duplex chain at 100 uM by gel shift mobility assay. Summed up: as §1

Experiment [11] has as its system Human immunodeficiency virus 1. Put plainly: Selectivity ratio of Kd for excision of zidovudine-monophosphate from chain terminated DNA/DNA template/primer duplex in HIV1 LAI reverse transcriptase M41L/L210W/T215Y/K65R/G333D mutant to Kd for excision of zidovudine-monophosphate from chain terminated DNA/DNA template/primer duplex in wild type HIV1 LAI reverse transcriptase by gel shift mobility assay.

For experiment [12], the system named is Human immunodeficiency virus type 1 reverse transcriptase (Human immunodeficiency virus 1), Q72547 [M41L,L210W,T215Y]. Put plainly: Binding affinity to 200 nM HIV1 LAI reverse transcriptase M41L/L210W/T215Y mutant assessed as ATP-mediated excision of zidovudine-monophosphate from chain terminated DNA/DNA template/primer duplex at 100 uM. The essentials:
as §2

Experiment [13] has as its system Human immunodeficiency virus 1. The experiment can be described thus: Selectivity ratio of Kd for excision of zidovudine-monophosphate terminated DNA/DNA template/primer duplex chain in HIV1 LAI reverse transcriptase M184V mutant to Kd for excision of zidovudine-monophosphate terminated DNA/DNA template/primer duplex chain in wild type HIV1 LAI reverse transcriptase by gel shift mobility assay.

Experiment [14] has as its system Human immunodeficiency virus 1. The experiment can be described thus: Selectivity ratio of Kd for excision of zidovudine-monophosphate terminated DNA/DNA template/primer duplex chain in HIV1 LAI reverse transcriptase M41L/L210W/T215Y/M184V mutant to Kd for excision of zidovudine-monophosphate terminated DNA/DNA template/primer duplex chain in wild type HIV1 LAI reverse transcriptase by gel shift mobility assay.

Experiment [15] concerns the target Human immunodeficiency virus type 1 reverse transcriptase (Human immunodeficiency virus 1) (UniProt Q72547). Put plainly: Binding affinity to wild type HIV1 LAI reverse transcriptase assessed as ATP-mediated excision of zidovudine-monophosphate from chain terminated RNA/DNA template/primer duplex. The essentials:
as §3

For experiment [16], the target named is Human immunodeficiency virus type 1 reverse transcriptase (Human immunodeficiency virus 1, UniProt Q72547, L210W/M41L/T215Y). The experiment can be described thus: Binding affinity to HIV1 LAI reverse transcriptase M41L/L210W/T215Y mutant assessed as ATP-mediated excision of zidovudine-monophosphate terminated DNA/DNA template/primer duplex chain at 100 uM by gel shift mobility assay. The essentials: as §1

Experiment [17] has as its system Human immunodeficiency virus 1. Put plainly: Selectivity ratio of Kd for excision of zidovudine-monophosphate terminated DNA/DNA template/primer duplex chain in HIV1 LAI reverse transcriptase M41L/L210W/T215Y/K65R mutant to Kd for excision of zidovudine-monophosphate terminated DNA/DNA template/primer duplex chain in wild type HIV1 LAI reverse transcriptase by gel shift mobility assay.

Experiment [18] concerns Human immunodeficiency virus type 1 reverse transcriptase (Human immunodeficiency virus 1), Q72547 [M184V]. The experiment can be described thus: Binding affinity to HIV1 LAI reverse transcriptase M184V mutant assessed as ATP-mediated excision of zidovudine-monophosphate from chain terminated RNA/DNA template/primer duplex at 100 uM. The essentials:
as §3

In experiment [19] the test system is Human immunodeficiency virus 1. Put plainly: Selectivity ratio of Kd for excision of zidovudine-monophosphate terminated DNA/DNA template/primer duplex chain in HIV1 LAI reverse transcriptase M41L/L210W/T215Y mutant to Kd for excision of zidovudine-monophosphate terminated DNA/DNA template/primer duplex chain in wild type HIV1 LAI reverse transcriptase by gel shift mobility assay.

As to `Cc1cn([C@H]2C[C@H](N=[N+]=[N-])[C@@H](COP(=O)(O)O)O2)c(=O)[nH]c1=O` [AZIDOTHYMIDINE MONOPHOSPHATE], the Kd (usually the constant that tells how readily two partners part at equilibrium) was 46.2 nM in experiment [1]; 98.4 nM in experiment [6]; 22.3 nM in experiment [8]; 20.5 nM in [10]; 18.8 nM in experiment [16]. Further, the outcome in [2], in experiment [3], in experiment [4], in [5] and in experiment [12] was Active. Besides, the Ratio stood at 2.3 in experiment [7]; 1.1 in experiment [11]; 3.8 in experiment [13]; 5 in [14]; 1 in experiment [17]; 1 in experiment [19]. In addition, in experiment [9], the fold change (FC) came out at 4. Further, the outcome in experiment [15] and in [18] was inactive.

These data come from ChEMBL document CHEMBL1153554, “Mechanisms by which the G333D mutation in human immunodeficiency virus type 1 Reverse transcriptase facilitates dual resistance to zidovudine and lamivudine” (Antimicrob Agents Chemother, 2008).
